Assays:
[1] = target: Soluble extracellular domain of HER2 protein (Homo sapiens, UniProt P04626); experiment: Fibrillar transformation of NPs on interaction with HER2 protein; conditions: TEM/DLS, over 24 h, HER2 protein/peptide ligand 1:1000
Outline: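 Soluble HER2 extracellular domain (HEK 293-expressed) was added to fresh nanoparticles (99% water, 20 μM) at a HER2/peptide ligand ratio of 1:1000. At 0.5, 6 and 24 h, samples were taken for DLS size and zeta potential, CD, and TEM with uranyl acetate staining. Bis-pyrene AIE fluorescence was followed over time to track transformation.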

[2] = Size of nanoparticles by DLS and TEM; assay type: physicochemical; conditions: fresh NPs, 99% water content (H2O:DMSO 99:1), 20 μM
Outline: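 Peptide in DMSO was diluted with DMSO/deionized water mixtures to give a range of water contents. Nanoparticle formation was checked by UV–vis absorption and fluorescence spectra. Freshly made nanoparticles (99% water, 20 μM) were sized by DLS and by TEM with uranyl acetate staining.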

[3] = tested on: MCF-7/C6 HER2+ breast cancer; experiment: In vivo therapeutic effect, MCF-7/C6 xenograft; set-up: species or system Balb/c nude mice; conditions: 8 mg/kg i.v., 8 times q.o.d., n = 8 per group
Outline: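 Balb/c nude mice bearing s.c. flank MCF-7/C6 tumours (5×10^6 cells) were randomised into five groups 10 days after inoculation. Groups received PBS or test nanoparticles i.v. every 48 h. Tumour volume and body weight were measured twice weekly over the 40-day treatment, and survival was followed. Data are mean ± s.d.; t-test or ANOVA.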

MCF-7/C6 tumour tissue = experiment: Tumour tissue analysis after three injections; assay type: in vivo, Balb/c nude mice; conditions: 3 consecutive q.o.d. injections, 8 mg/kg, n = 6
Outline: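 MCF-7/C6 tumour-bearing Balb/c nude mice were sacrificed after three i.v. injections given every other day. Excised tumours were processed for H&E staining, Ki-67 staining, fluorescence imaging of sections and high-magnification TEM.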

| Substance | structural transformation after treatment with HER2 protein [1] | diameter of nanoparticles [2] | time within which all mice died [3] [days] | cell kill in tumour sections (H&E) (MCF-7/C6 tumour tissue) |
| --- | --- | --- | --- | --- |
| BP-FFVLK-PEG1000 [NPs3] | did not reveal any significant changes | 25–60 nm | ≤ 57 | No significant cell kill was detected |
| BP-GGAAK-PEG1000 [NPs4] | did not reveal any significant changes | around 20 nm | ≤ 60 | No significant cell kill was detected |

Source: paper PMC7147967 (Nature nanotechnology, 2020)
